Measured values taken from PubChem BioAssay.
Activity calls are given as the source filed them.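 The calls were made as follows, unless noted: active = viability at or under a set limit in both replicates, limit being median viability minus 3 SD (cut at about 48% in these data, passing the limit was not always enough); inconclusive = at or under the limit in just one replicate; inactive = at or above the limit in both replicates.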

Assays:
[1] = HUVEC growth inhibition – cell-based, human, primary screen (AID 575;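 active = viability at or below 30% in both replicate assays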;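 also: 100% = median of untreated cell wells with 0.1% DMSO on each plate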); conditions: HUVEC proliferation, CellTiter-Glo luminescence, 72 h; at 10 µM; stronger effect = lower value
How it was run: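 Test system: primary human umbilical vein endothelial cells; medium: endothelial basal medium with 2% FBS plus growth supplements; dosing: 10 µM compound only; times: 72 h treatment at 37 °C; signal: CTG luminescence; read-out: % viability relative to median vehicle-well signal on each plate; control set: vehicle and MePR control wells; plate: 384-well, collagen-coated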

[2] = H69AR cell proliferation blockers – human, duplicate replicates, primary screen (AID 580); conditions: H69AR lung tumor cells viability, ATP luminescence, 72 h; at 10 µM; stronger effect = lower value;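 also: 100% = mean luminescence of untreated wells and 0% = no signal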
[3] = MRP1 drug-resistance reversers in H69AR cells – cell-based, doxorubicin co-treatment, pilot screen (AID 601;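 active = viability loss from added drug above about 55%, and viability with drug at most 40%, in both replicates, limit read from the data, passing the limit was not always enough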); conditions: CellTiter-Glo, 72 h, at 10 µM; for differential viability (reversal): stronger effect = higher value
[4] = yeast transport mutant growth inhibition pilot in 384-well plates, post-Golgi transport modulator project (AID 636; in the data active = inhibition above about 31%); conditions: absorbance 615 nm, about 18 h, stronger effect = higher value
[5] = growth suppression of yeast trafficking mutant, preliminary HTS, modulators of trafficking downstream of Golgi apparatus project, 1536-format plate, OD 615 nm (AID 637; in the data active = inhibition above about 30%); conditions: yeast transport mutant growth, absorbance 615 nm, 18 h; stronger effect = higher value
[6] = H69AR cells + 2 uM doxorubicin, measured here: viability with 2 uM doxorubicin, stronger effect = lower value
[7] = H69AR cells, compound alone cytotoxicity

Row | Structure (SMILES) | viability [1] | viability [2] | differential viability (reversal) ([3]; H69AR cells + 2 uM doxorubicin) | viability [3, 6] | viability [3, 7] | inhibition [4] | inhibition [5]
1 | COc1ccc(-c2nc(C(N)=O)c3[nH]c(=O)n(-c4cccc(Cl)c4)c3n2)cc1OC | 3.29% (active) | 1.2% (active) | -0.93% (inactive) | 2.13% | 1.2% | 6.23% (inactive) | -0.33% (inactive)
2 | COc1cc2c(cc1OC)CN(Cc1nc3ccsc3c(=O)[nH]1)CC2 | 99.5% (inactive) | 92.2% (inactive) | 7.59% (inactive) | 84.6% | 92.2% | -2.73% (inactive) | 3.17% (inactive)
3 | CC(=O)Nc1ccc(N2CCN(Cc3ccccc3F)CC2)cc1 | 88.8% (inactive) | 92.5% (inactive) | 8.67% (inactive) | 83.8% | 92.5% | -0.91% (inactive) | 1.11% (inactive)
4 | CCCSc1nnc(-c2ccccc2NC(=O)CC)c(=O)[nH]1 | 99.4% (inactive) | 103% (inactive) | 14.4% (inactive) | 88.1% | 103% | -5.87% (inactive) | 3.97% (inactive)
5 | COc1ccccc1-c1nc(C(F)(F)F)c(OC)o1 | 104% (inactive) | 91.9% (inactive) | 10.3% (inactive) | 81.6% | 91.9% | -1.97% (inactive) | 17.9% (inactive)
6 | Cc1ccc(Nc2nc(CSc3nnc(-c4cccs4)o3)cs2)cc1 | 78.7% (inactive) | 90.5% (inactive) | -1.67% (inactive) | 92.2% | 90.5% | -4.8% (inactive) | -2.22% (inactive)
7 | CCOC(=O)CSc1nnc(-c2ccc(Cl)cc2Cl)o1 | 105% (inactive) | 101% (inactive) | 3.39% (inactive) | 97.4% | 101% | -5.07% (inactive) | -0.16% (inactive)
8 | CCN(CC(=O)NC(=O)NCc1ccco1)Cc1nc2ccccc2c(=O)[nH]1 | 86.5% (inactive) | 79.7% (inactive) | 2.42% (inactive) | 77.3% | 79.7% | -0.78% (inactive) | 1.43% (inactive)
9 | O=C(Nc1ccc(S(=O)(=O)NCCc2ccccc2)cc1)c1ccc(Br)o1 | 72.4% (inactive) | 108% (inactive) | 16.8% (inactive) | 91.5% | 108% | -1.32% (inactive) | -6.35% (inactive)
10 | CCOC(=O)CSc1nnc(CNC(=O)c2ccc(S(=O)(=O)N3CCCC3)cc2)n1C | 99.1% (inactive) | 112% (inactive) | 28.2% (inactive) | 84% | 112% | -2.6% (inactive) | 0.63% (inactive)
11 | O=C1NC(c2ccccc2)(C(F)(F)F)SC2=NCCCN12 (configuration not stated) | 102% (inactive) | 97.2% (inactive) | 7.68% (inactive) | 89.6% | 97.2% | 3.82% (inactive) | -6.98% (inactive)
12 | COc1ccc(C(=O)Nc2ccccc2C(=O)NCCN2CCOCC2)cc1 | 107% (inactive) | 95.8% (inactive) | 2.99% (inactive) | 92.8% | 95.8% | 0% (inactive) | -4.13% (inactive)
13 | COc1ccc(-c2noc(C3CCCN(C(=O)CCc4ccccc4)C3)n2)cc1 (configuration not stated) | 68.3% (inactive) | 84.3% (inactive) | -5.7% (inactive) | 90% | 84.3% | -1.97% (inactive) | 11.1% (inactive)
14 | CCCS(=O)(=O)N1CCC(C(=O)NCCN2CCCC2)CC1 | 96.5% (inactive) | 94.9% (inactive) | 8.3% (inactive) | 86.6% | 94.9% | -3.2% (inactive) | 2.86% (inactive)
15 | CC(=O)Nc1ccc(S(=O)(=O)N(CC(=O)O)Cc2ccccc2)cc1 | 93.7% (inactive) | 97.7% (inactive) | -6.14% (inactive) | 104% | 97.7% | -2.47% (inactive) | 7.14% (inactive)
16 | CCCSC1=C(C#N)C(c2ccccc2OCC)CC(=O)N1 (configuration not stated) | 79% (inactive) | 90.1% (inactive) | -3.18% (inactive) | 93.3% | 90.1% | -2.5% (inactive) | 3.33% (inactive)
17 | Nc1ccc(Sc2nnnn2-c2ccccc2)c(Cl)c1 | 101% (inactive) | 92% (inactive) | -9.96% (inactive) | 102% | 92% | -6.32% (inactive) | -2.06% (inactive)
18 | COc1cccc(/C(O)=C2/C(=O)C(=O)N(CCN3CCOCC3)C2c2cccnc2)c1 (configuration not stated) | 98.9% (inactive) | 93.6% (inactive) | 0.755% (inactive) | 92.8% | 93.6% | 2.99% (inactive) | -3.02% (inactive)
19 | CCOc1ccc(OCc2cccc(C(=O)N3CCOCC3)c2)cc1 | 83.9% (inactive) | 94.5% (inactive) | 0.305% (inactive) | 94.2% | 94.5% | -5.87% (inactive) | 2.7% (inactive)
20 | Cc1cc(NC(=O)c2ccc3nc(-c4ccccc4)c(-c4ccccc4)nc3c2)no1 | 23.6% (active) | 13.4% (active) | -1.37% (inactive) | 14.8% | 13.4% | -1.05% (inactive) | 0.79% (inactive)
21 | COc1ccc(N2CCN(C(=O)CN3C(=O)C4CC=CCC4C3=O)CC2)cc1 (configuration not stated) | 99.7% (inactive) | 94.6% (inactive) | 3.03% (inactive) | 91.5% | 94.6% | 2.47% (inactive) | 14.8% (inactive)

Row | Structure (SMILES) | viability [1] | viability [2] | differential viability (reversal) ([3]; H69AR cells + 2 uM doxorubicin) | viability [3, 6] | viability [3, 7] | inhibition [4] | inhibition [5]
22 | CCCc1nc2ccccc2c2nc(N)nn12 | 99.8% (inactive) | 94.1% (inactive) | 12.3% (inactive) | 81.8% | 94.1% | -5.26% (inactive) | 0.95% (inactive)
23 | CN(CC(=O)Nc1ccccc1Cl)C(=O)COC(=O)CNC(=O)c1ccc(Br)o1 | 95.4% (inactive) | 104% (inactive) | 14.3% (inactive) | 89.5% | 104% | 0.39% (inactive) | 5.4% (inactive)
24 | O=C(CSc1nc(C2CCCCC2)n(-c2ccccc2)n1)NCCN1C(=O)CSC1=O | 103% (inactive) | 98.8% (inactive) | -4.29% (inactive) | 103% | 98.8% | -5.84% (inactive) | 1.27% (inactive)
25 | Cc1ccc(NC(=O)COc2nc(C)cs2)cc1 | 97.5% (inactive) | 91.5% (inactive) | 3.88% (inactive) | 87.6% | 91.5% | -3.64% (inactive) | 2.7% (inactive)
26 | COc1ccccc1C(=O)NCCNC(=O)c1ccco1 | 112% (inactive) | 91.6% (inactive) | -4.88% (inactive) | 96.5% | 91.6% | -4.53% (inactive) | 0.48% (inactive)
27 | CCOC(=O)CCC(=O)c1c(C)oc2ccc(OC)cc12 | 81.8% (inactive) | 88.4% (inactive) | -5% (inactive) | 93.4% | 88.4% | 1.04% (inactive) | 13.3% (inactive)
28 | CC(C)Cc1nnc(NC(=O)CCC(=O)N2CCOCC2)s1 | 91.5% (inactive) | 96.2% (inactive) | 0.305% (inactive) | 95.9% | 96.2% | -4.8% (inactive) | 0.63% (inactive)
29 | COc1ccc(Cc2nc3ccc(S(N)(=O)=O)cc3[nH]2)cc1OC | 106% (inactive) | 99.9% (inactive) | 14.6% (inactive) | 85.4% | 99.9% | -2.86% (inactive) | 0.63% (inactive)
30 | Cc1nc(NCc2ccccn2)c2ccccc2n1 | 71% (inactive) | 104% (inactive) | 16.4% (inactive) | 87.9% | 104% | 2.08% (inactive) | 2.7% (inactive)
31 | CCN(CC)c1ccc2c(c1)C(=O)N(C)C2=O | 71.6% (inactive) | 84.6% (inactive) | 2.22% (inactive) | 82.4% | 84.6% | -0.66% (inactive) | 1.9% (inactive)
32 | CCCn1cc(C(CC(=O)O)C(=O)O)c2ccccc21 (configuration not stated) | 92.8% (inactive) | 89.1% (inactive) | -3.86% (inactive) | 93% | 89.1% | -7.33% (inactive) | 5.24% (inactive)
33 | O=C(NCc1ccco1)c1noc2c1CCCCC2 | 96.4% (inactive) | 78.4% (inactive) | 5.79% (inactive) | 72.6% | 78.4% | -3.64% (inactive) | -0.95% (inactive)
34 | Cc1nn(C)c(C)c1NC(=O)CCSc1nc(-c2ccco2)cc(C(F)(F)F)n1 | 93% (inactive) | 98.8% (inactive) | 3.76% (inactive) | 95% | 98.8% | -2.93% (inactive) | 4.44% (inactive)
35 | CCCOc1ccc(N2C(=O)CC(SCCN)C2=O)cc1 (configuration not stated) | 88.2% (inactive) | 108% (inactive) | 8.12% (inactive) | 100% | 108% | -5.47% (inactive) | -3.02% (inactive)
36 | COc1cccc(OC)c1C(=O)Nc1ccccc1N1CCCC1 | 91.1% (inactive) | 91.6% (inactive) | 6.71% (inactive) | 84.9% | 91.6% | -1.71% (inactive) | -2.86% (inactive)
37 | CCS(=O)(=O)c1ccc(S(=O)(=O)CC)s1 | 104% (inactive) | 104% (inactive) | 0.02% (inactive) | 104% | 104% | -2.73% (inactive) | -1.59% (inactive)
38 | CCOc1ccc(C(=O)Nc2cc(C)on2)cc1OCC | 90.1% (inactive) | 89.9% (inactive) | 0.35% (inactive) | 89.6% | 89.9% | -4.87% (inactive) | 3.17% (inactive)
39 | Cc1ccccc1Cn1nc(C)c(NC(=O)c2noc3c2CCCC3)c1C | 75.7% (inactive) | 97.3% (inactive) | 2.39% (inactive) | 95% | 97.3% | -3.12% (inactive) | -10.3% (inactive)
40 | Cc1cc(C(=O)Nc2cc(C)n(Cc3ccc(Cl)cc3)n2)no1 | 102% (inactive) | 94.5% (inactive) | 2.41% (inactive) | 92.1% | 94.5% | 1.97% (inactive) | -6.51% (inactive)
41 | CCC(=O)Nc1ccc(NC(=O)CSc2nnnn2C(C)C)cc1 | 111% (inactive) | 93% (inactive) | 3.14% (inactive) | 89.8% | 93% | -3.82% (inactive) | 4.13% (inactive)
